The source of these data is ChEMBL document CHEMBL3044834, “Novel protoporphyrinogen oxidase inhibitors: 3H-pyrazolo[3,4-d][1,2,3]triazin-4-one derivatives” (J Agric Food Chem, 2008).

In general, inhibition refers to the share of the control response that was lost under treatment. For orientation: IC50 means the concentration at which inhibition is half-maximal. Lower therefore signals higher potency.

Assay [1] concerns Brassica rapa subsp. oleifera. Briefly: Herbicidal activity against Brassica rapa subsp. oleifera assessed as inhibition of fresh weed plant weight at 22.5 g/ha using pre-emergence treatment protocol. It counts as functional.
Assay [2] has as its system Brassica rapa subsp. oleifera. Briefly: Herbicidal activity against Brassica rapa subsp. oleifera assessed as inhibition of fresh weed plant weight at 45 g/ha using pre-emergence treatment protocol. It counts as functional.
Assay [3] concerns Brassica rapa subsp. oleifera. Briefly: Herbicidal activity against Brassica rapa subsp. oleifera assessed as inhibition of fresh weed plant weight at 93.75 g/ha using pre-emergence treatment protocol. In kind it is functional.
The subject of assay [4] is Brassica rapa subsp. oleifera. Briefly: Herbicidal activity against Brassica rapa subsp. oleifera assessed as inhibition of fresh weed plant weight at 187.5 g/ha using pre-emergence treatment protocol. In kind it is functional.
Assay [5] deals with T1, Protoporphyrinogen IX oxidase (Zea mays, UniProt Q9M629).
T1 sequence (Q9M629 whole entry): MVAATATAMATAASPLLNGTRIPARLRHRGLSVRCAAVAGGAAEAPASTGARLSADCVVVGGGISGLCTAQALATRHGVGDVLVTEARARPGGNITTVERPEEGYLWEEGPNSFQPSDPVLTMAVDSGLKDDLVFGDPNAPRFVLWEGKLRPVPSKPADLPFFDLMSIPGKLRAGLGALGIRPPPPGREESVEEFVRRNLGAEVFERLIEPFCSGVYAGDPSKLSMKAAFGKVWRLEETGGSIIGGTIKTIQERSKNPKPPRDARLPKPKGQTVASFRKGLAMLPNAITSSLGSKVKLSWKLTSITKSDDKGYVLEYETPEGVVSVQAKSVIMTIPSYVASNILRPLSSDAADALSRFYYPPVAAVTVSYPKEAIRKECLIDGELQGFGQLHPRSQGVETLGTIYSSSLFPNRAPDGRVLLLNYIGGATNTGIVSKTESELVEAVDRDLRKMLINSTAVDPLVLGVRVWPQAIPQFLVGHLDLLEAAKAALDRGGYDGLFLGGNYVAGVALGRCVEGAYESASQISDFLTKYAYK
Briefly: Inhibition of protoporphyrinogen oxidase in Zea mays (maize) seedlings leaves etioplasts using protoporphyrinogen IX incubated for 30 min by fluorescence spectroscopy.

Assay [6] relates to Digitaria sanguinalis. Briefly: Herbicidal activity against Digitaria sanguinalis (hairy crabgrass) assessed as inhibition of fresh weed plant weight at 187.5 g/ha using pre-emergence treatment protocol. In kind it is functional.
In assay [7] the test system is Digitaria sanguinalis. Briefly: Herbicidal activity against Digitaria sanguinalis (hairy crabgrass) assessed as inhibition of fresh weed plant weight at 93.75 g/ha using pre-emergence treatment protocol. In kind it is functional.
In assay [8] the test system is Digitaria sanguinalis. Briefly: Herbicidal activity against Digitaria sanguinalis (hairy crabgrass) assessed as inhibition of fresh weed plant weight at 45 g/ha using pre-emergence treatment protocol. In kind it is functional.
The subject of assay [9] is Digitaria sanguinalis. Briefly: Herbicidal activity against Digitaria sanguinalis (hairy crabgrass) assessed as inhibition of fresh weed plant weight at 22.5 g/ha using pre-emergence treatment protocol. It counts as functional.
Assay [10] has as its system Amaranthus retroflexus. Briefly: Herbicidal activity against Amaranthus retroflexus assessed as inhibition of fresh weed plant weight at 187.5 g/ha using pre-emergence treatment protocol. In kind it is functional.
In assay [11] the test system is Amaranthus retroflexus. Briefly: Herbicidal activity against Amaranthus retroflexus assessed as inhibition of fresh weed plant weight at 93.75 g/ha using pre-emergence treatment protocol. In kind it is functional.
Assay [12] deals with Amaranthus retroflexus. Briefly: Herbicidal activity against Amaranthus retroflexus assessed as inhibition of fresh weed plant weight at 45 g/ha using pre-emergence treatment protocol. In kind it is functional.
Assay [13] concerns Amaranthus retroflexus. Briefly: Herbicidal activity against Amaranthus retroflexus assessed as inhibition of fresh weed plant weight at 22.5 g/ha using pre-emergence treatment protocol. In kind it is functional.
Assay [14] relates to Echinochloa crus-galli. Briefly: Herbicidal activity against Echinochloa crus-galli (barnyard grass) assessed as inhibition of fresh weed plant weight at 187.5 g/ha using pre-emergence treatment protocol. It counts as functional. An outline of the steps:
(§1)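 Test compounds made up as emulsions by dissolving in 100 µL N,N-dimethylformamide, then adding a little Tween 20 and water. For post-emergence, weed seedlings at one leaf and one stem were sprayed at the same rates as the pre-emergence test. Fresh weight was recorded 15 days after treatment and expressed as percent inhibition versus controls. All treatments were run in triplicate.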

The subject of assay [15] is Echinochloa crus-galli. Briefly: Herbicidal activity against Echinochloa crus-galli (barnyard grass) assessed as inhibition of fresh weed plant weight at 93.75 g/ha using pre-emergence treatment protocol. In kind it is functional.
Assay [16] has as its system Echinochloa crus-galli. Briefly: Herbicidal activity against Echinochloa crus-galli (barnyard grass) assessed as inhibition of fresh weed plant weight at 45 g/ha using pre-emergence treatment protocol. In kind it is functional.
Assay [17] concerns Echinochloa crus-galli. Briefly: Herbicidal activity against Echinochloa crus-galli (barnyard grass) assessed as inhibition of fresh weed plant weight at 22.5 g/ha using pre-emergence treatment protocol. In kind it is functional. In outline: as §1

As to `C#CCN1C(=O)COc2cc(F)c(N3C(=O)C4=C(CCCC4)C3=O)cc21` [FLUMIOXAZIN], the inhibition at 22.5 g/ha is 92.6% in [1], 85.4% in [9], 100% in assay [13] and 40.9% in [17]. The inhibition at 45 g/ha in assay [2] came out at 100%; in assay [8], 100%; in assay [12], 100%; in [16], 71.4%. Besides, the inhibition at 93.75 g/ha in assay [3], in assay [7], in assay [11] and in assay [15] was 100% in each case. Moreover, the inhibition at 187.5 g/ha in assay [4], in assay [6], in [10] and in [14] was 100% in each case. Half-maximal inhibition in assay [5] (IC50) was put at 3.24 nM.
